From ChEMBL document CHEMBL1149410, “Discovery of a potent phenolic N1-benzylidene-pyridinecarboxamidrazone selective against Gram-positive bacteria” (Bioorg Med Chem Lett, 2006)
Values after ≈ are worked out from the molar mass of the structure shown. Active and inactive are the calls of the source. The calls are words filed in the database; no cut-off is given here.

Legend:
PBMC [1] = assay: Toxicity towards human mononuclear leucocytes at 1 mM; assay type: cell-based; details: 1000 µM
Method in brief: (§1)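 Human mononuclear leucocytes were exposed to compound for 1 h, then held in compound-free medium for 18 h. Cell death was scored by trypan blue exclusion and reported as % leucocyte death. The test concentration was 1 mM, or 0.5 mM where solubility limited it.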

Staphylococcus aureus [2] = assay: Antibacterial activity against 10 clinical isolate methicillin-resistant strains of Staphylococcus aureus; assay type: functional
Method in brief: (§2)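 Agar dilution MIC on Mueller–Hinton agar. Bacteria were spotted with a multipoint inoculator and plates incubated at 37 °C for 18 h. MIC was taken as the lowest concentration inhibiting growth. The panels covered clinical MRSA isolates, methicillin-sensitive S. aureus, enterococci, Gram-negative bacteria and vancomycin-resistant enterococci.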

[3] = system: Mycolicibacterium fortuitum; assay: Antibacterial activity against Mycobacterium fortuitum; assay type: functional, organism-based
Method in brief: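 The Mycobacterium fortuitum reference strain NCTC 10394 was screened for a zone of inhibition on Columbia agar supplemented with horse blood. Compounds were also screened at a single concentration in Middlebrook 7H9 broth with glycerol and ADC enrichment. The MIC was determined in broth when a zone or single-concentration activity was seen.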

[4] = system: Staphylococcus haemolyticus; assay: Antibacterial activity against clinical isolate of Staphylococcus haemolyticus; assay type: functional
Method in brief: (§3)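 Agar dilution MIC on Mueller–Hinton agar, with a multipoint inoculator spotting the organisms. The MIC was the lowest concentration that inhibited growth after 18 h at 37 °C.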

Pseudomonas aeruginosa = assay: Antibacterial activity against Pseudomonas aeruginosa NCTC 6749; assay type: functional; method in brief: as §2
Escherichia coli [5] = assay: Antibacterial activity against Escherichia coli W3110 R+; assay type: functional; method in brief: as §2
Enterobacter cloacae = assay: Antibacterial activity against Enterobacter cloacae NCTC 11582; assay type: functional; method in brief: as §2
Staphylococcus aureus [6] = assay: Antibacterial activity against methicillin-sensitive Staphylococcus aureus NCTC 6571; assay type: functional; method in brief: as §2
Staphylococcus aureus [7] = assay: Antibacterial activity against methicillin-sensitive Staphylococcus aureus NCTC 10788; assay type: functional; method in brief: as §2
[8] = system: Bordetella bronchiseptica; assay: Antibacterial activity against Bordetella bronchiseptica NCTC 8344; assay type: functional; method in brief: as §2
Staphylococcus aureus [9] = assay: Antibacterial activity against methicillin-sensitive Staphylococcus aureus Cowan 1; assay type: functional; method in brief: as §2
Enterococcus faecium [10] = assay: Antibacterial activity against Enterococcus faecium NCTC 7171; assay type: functional; method in brief: as §3
Escherichia coli [11] = assay: Antibacterial activity against Escherichia coli W3110 R-; assay type: functional; method in brief: as §2
Enterococcus faecalis [12] = assay: Antibacterial activity against Enterococcus faecalis NCTC 5957; assay type: functional; method in brief: as §3
[13] = system: Stenotrophomonas maltophilia; assay: Antibacterial activity against Stenotrophomonas maltophilia NCTC 10257; assay type: functional; method in brief: as §2
[14] = system: Mycobacterium tuberculosis; assay: Antibacterial activity against Mycobacterium tuberculosis H37Rv at 6.25 ug/ml; assay type: functional
Method in brief: (§4)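 Inhibition of M. tuberculosis H37Rv (ATCC 27294) growth was tested in BACTEC 12B medium. Percent inhibition was recorded at a fixed concentration, and MIC was also determined.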

Enterococcus faecium [15] = assay: Antibacterial activity against Enterococcus faecium ACTCC 10541; assay type: functional; method in brief: as §3
Enterococcus faecalis [16] = assay: Antibacterial activity against Enterococcus faecalis isolate 1; assay type: functional; method in brief: as §3
Serratia marcescens = assay: Antibacterial activity against Serratia marcescens 4444; assay type: functional; method in brief: as §2
Klebsiella pneumoniae = assay: Antibacterial activity against Klebsiella pneumoniae 327; assay type: functional; method in brief: as §2
PBMC [17] = assay: Toxicity towards human mononuclear leucocytes at 0.5 mM; assay type: cell-based; details: 500 µM; method in brief: as §1
Enterococcus faecalis [18] = assay: Antibacterial activity against Enterococcus faecalis isolate 5; assay type: functional; method in brief: as §3
Enterococcus [19] = assay: Antibacterial activity against vancomycin-resistant Enterococcus 3002043; assay type: functional; method in brief: as §2
[20] = system: Mycobacterium tuberculosis; assay: Antibacterial activity against Mycobacterium tuberculosis H37Rv; assay type: functional; method in brief: as §4
Enterococcus [21] = assay: Antibacterial activity against vancomycin-resistant Enterococcus 3002066; assay type: functional; method in brief: as §2
Enterococcus faecalis [22] = assay: Antibacterial activity against Enterococcus faecalis isolate 4; assay type: functional; method in brief: as §3
Enterococcus [23] = assay: Antibacterial activity against vancomycin-resistant Enterococcus 3102095; assay type: functional; method in brief: as §2
Enterococcus [24] = assay: Antibacterial activity against vancomycin-resistant Enterococcus 3005353; assay type: functional; method in brief: as §2
Enterococcus [25] = assay: Antibacterial activity against vancomycin-resistant Enterococcus 3001562; assay type: functional; method in brief: as §2
Enterococcus [26] = assay: Antibacterial activity against vancomycin-resistant Enterococcus 3005426; assay type: functional; method in brief: as §2
Enterococcus faecalis [27] = assay: Antibacterial activity against Enterococcus faecalis isolate 3; assay type: functional; method in brief: as §2
Enterococcus [28] = assay: Antibacterial activity against vancomycin-resistant Enterococcus 3005323; assay type: functional; method in brief: as §2
Enterococcus faecalis [29] = assay: Antibacterial activity against Enterococcus faecalis isolate 2; assay type: functional; method in brief: as §2

## CC(C)(C)c1cc(C=O)c(O)c(C(C)(C)C)c1
PBMC [1]
  Activity: 32.7%

## N/C(=N\N=C\c1c(O)cc(O)cc1O)c1ccncc1
Staphylococcus aureus [2]
  MIC: inactive
[3]
  Activity: inactive

## COc1cc([N+](=O)[O-])cc(/C=N/N=C(\N)c2ccncc2)c1O
Staphylococcus aureus [2]
  MIC: inactive
[3]
  Activity: inactive

## N/C(=N\N=C\c1ccccc1O)c1ccncc1
PBMC [1]
  Activity: 11.7%
Staphylococcus aureus [2]
  MIC: inactive

## Cc1cc(C)c(O)c(/C=N/N=C(\N)c2ccncc2)c1
Staphylococcus aureus [2]
  MIC: inactive

## COc1cccc(/C=N/N=C(\N)c2ccncc2)c1O
Staphylococcus aureus [2]
  MIC: inactive
[3]
  Activity: inactive

## N/C(=N\N=C\c1cc(O)c(O)cc1O)c1ccncc1
Staphylococcus aureus [2]
  MIC: 20 µg/mL (≈ 73.5 µM)
[3]
  Activity: inactive

## CC(C)(C)c1cc(/C=N/N=C(\N)c2ccccn2)c(O)c(C(C)(C)C)c1
Staphylococcus aureus [2]
  MIC: inactive
[3]
  Activity: inactive

## CC(C)(C)c1cc(/C=N/N=C(\N)c2ccncc2)cc(C(C)(C)C)c1O
[4]
  MIC: inactive
Pseudomonas aeruginosa
  MIC: inactive
Escherichia coli [5]
  MIC: inactive
Enterobacter cloacae
  MIC: inactive
Staphylococcus aureus [6]
  MIC: > 256 µg/mL
Staphylococcus aureus [7]
  MIC: inactive
[8]
  MIC: inactive
Staphylococcus aureus [9]
  MIC: inactive
Enterococcus faecium [10]
  MIC: inactive
Escherichia coli [11]
  MIC: inactive
Enterococcus faecalis [12]
  MIC: inactive
Staphylococcus aureus [2]
  MIC: > 256 µg/mL
[13]
  MIC: inactive
[3]
  Activity: inactive
[14]
  inhibition at 6.25 µg/mL: 75%
Enterococcus faecium [15]
  MIC: inactive
Enterococcus faecalis [16]
  MIC: inactive
Serratia marcescens
  MIC: inactive
Klebsiella pneumoniae
  MIC: inactive

## N/C(=N\N=C\c1cc([N+](=O)[O-])cc(Br)c1O)c1ccncc1
Staphylococcus aureus [2]
  MIC: inactive

## N/C(=N\N=C\c1ccc(O)c(O)c1O)c1ccncc1
Staphylococcus aureus [2]
  MIC: 30 µg/mL (≈ 110 µM)
[3]
  Activity: inactive

## CC(C)(C)c1cc(/C=N/N=C(\N)c2cnccn2)c(O)c(C(C)(C)C)c1
Staphylococcus aureus [2]
  MIC: inactive
[3]
  Activity: inactive

## N/C(=N\N=C\c1cccc(O)c1O)c1ccncc1
Staphylococcus aureus [2]
  MIC: inactive
[3]
  Activity: inactive

## NNC(=O)c1ccncc1 [ISONIAZID]
PBMC [1]
  Activity: 12.4%

## COc1ccc(/C=N/N=C(\N)c2ccncc2)c(O)c1
Staphylococcus aureus [2]
  MIC: inactive
[3]
  Activity: inactive

## CC(C)(C)c1cc(/C=N/N=C(\N)c2ccc3ccccc3n2)c(O)c(C(C)(C)C)c1
Staphylococcus aureus [2]
  MIC: inactive
[3]
  Activity: inactive

## N/C(=N\N=C\c1cc([N+](=O)[O-])ccc1O)c1ccncc1
Staphylococcus aureus [2]
  MIC: 20 µg/mL (≈ 70.1 µM)
[3]
  Activity: inactive

## N/C(=N\N=C\c1cc(I)cc(I)c1O)c1ccncc1
Staphylococcus aureus [2]
  MIC: 10 µg/mL (≈ 20.3 µM)

## N/C(=N\N=C\c1ccc(O)c(O)c1)c1ccncc1
Staphylococcus aureus [2]
  MIC: inactive
[3]
  Activity: inactive

## CC(C)(C)c1cc(/C=N/N=C(\N)c2ccncc2)c(O)c(C(C)(C)C)c1
PBMC [17]
  Activity: 100%
[4]
  MIC: 2 µg/mL (≈ 5.67 µM)
Pseudomonas aeruginosa
  MIC: inactive
Escherichia coli [5]
  MIC: inactive
Enterococcus faecalis [18]
  MIC: 2 µg/mL (≈ 5.67 µM)
Enterobacter cloacae
  MIC: inactive
Staphylococcus aureus [6]
  MIC: 2 µg/mL (≈ 5.67 µM)
Staphylococcus aureus [7]
  MIC: 2 µg/mL (≈ 5.67 µM)
[8]
  MIC: inactive
Staphylococcus aureus [9]
  MIC: 2 µg/mL (≈ 5.67 µM)
Enterococcus faecium [10]
  MIC: 2 µg/mL (≈ 5.67 µM)
Enterococcus [19]
  MIC: 2 µg/mL (≈ 5.67 µM)
[20]
  MIC: 6.25 µg/mL (≈ 17.7 µM)
Escherichia coli [11]
  MIC: inactive
Enterococcus [21]
  MIC: 2 µg/mL (≈ 5.67 µM)
Enterococcus faecalis [22]
  MIC: 2 µg/mL (≈ 5.67 µM)
Enterococcus faecalis [12]
  MIC: 2 µg/mL (≈ 5.67 µM)
Staphylococcus aureus [2]
  MIC: 2 µg/mL (≈ 5.67 µM)
Enterococcus [23]
  MIC: 2 µg/mL (≈ 5.67 µM)
[13]
  MIC: inactive
[3]
  Activity: inactive
Enterococcus [24]
  MIC: 2 µg/mL (≈ 5.67 µM)
Enterococcus [25]
  MIC: 2 µg/mL (≈ 5.67 µM)
Enterococcus [26]
  MIC: 2 µg/mL (≈ 5.67 µM)
[14]
  inhibition at 6.25 µg/mL: 100%
Enterococcus faecium [15]
  MIC: 2 µg/mL (≈ 5.67 µM)
Enterococcus faecalis [16]
  MIC: 2 µg/mL (≈ 5.67 µM)
Enterococcus faecalis [27]
  MIC: 4 µg/mL (≈ 11.3 µM)
Enterococcus [28]
  MIC: 2 µg/mL (≈ 5.67 µM)
Serratia marcescens
  MIC: inactive
Enterococcus faecalis [29]
  MIC: 2 µg/mL (≈ 5.67 µM)
Klebsiella pneumoniae
  MIC: inactive

## CC(C)(C)c1cc(/C=N/N=C(\N)c2cccnc2)c(O)c(C(C)(C)C)c1
Staphylococcus aureus [2]
  MIC: inactive
[3]
  Activity: inactive

## CN[C@H](CC(C)C)C(=O)N[C@H]1C(=O)N[C@@H](CC(N)=O)C(=O)N[C@H]2C(=O)N[C@H]3C(=O)N[C@H](C(=O)N[C@H](C(=O)O)c4cc(O)cc(O)c4-c4cc3ccc4O)[C@H](O)c3ccc(c(Cl)c3)Oc3cc2cc(c3O[C@@H]2O[C@H](CO)[C@@H](O)[C@H](O)[C@H]2O[C@H]2C[C@](C)(N)[C@H](O)[C@H](C)O2)Oc2ccc(cc2Cl)[C@H]1O [VANCOMYCIN]
[4]
  MIC: 8 µg/mL (≈ 5.52 µM)
Pseudomonas aeruginosa
  MIC: > 16 µg/mL
Escherichia coli [5]
  MIC: > 16 µg/mL
Enterococcus faecalis [18]
  MIC: 2 µg/mL (≈ 1.38 µM)
Enterobacter cloacae
  MIC: > 16 µg/mL
Staphylococcus aureus [6]
  MIC: 0.12 µg/mL (≈ 0.0828 µM)
Staphylococcus aureus [7]
  MIC: 0.25 µg/mL (≈ 0.173 µM)
[8]
  MIC: > 16 µg/mL
Staphylococcus aureus [9]
  MIC: 0.12 µg/mL (≈ 0.0828 µM)
Enterococcus faecium [10]
  MIC: 0.12 µg/mL (≈ 0.0828 µM)
Enterococcus [19]
  MIC: 4 µg/mL (≈ 2.76 µM)
Escherichia coli [11]
  MIC: > 16 µg/mL
Enterococcus [21]
  MIC: 4 µg/mL (≈ 2.76 µM)
Enterococcus faecalis [22]
  MIC: 16 µg/mL (≈ 11 µM)
Enterococcus faecalis [12]
  MIC: 0.25 µg/mL (≈ 0.173 µM)
Staphylococcus aureus [2]
  MIC: 0.05 µg/mL (≈ 0.0345 µM)
Enterococcus [23]
  MIC: > 16 µg/mL
[13]
  MIC: > 16 µg/mL
Enterococcus [24]
  MIC: > 16 µg/mL
Enterococcus [25]
  MIC: 4 µg/mL (≈ 2.76 µM)
Enterococcus [26]
  MIC: 4 µg/mL (≈ 2.76 µM)
Enterococcus faecium [15]
  MIC: 0.12 µg/mL (≈ 0.0828 µM)
Enterococcus faecalis [16]
  MIC: 0.12 µg/mL (≈ 0.0828 µM)
Enterococcus faecalis [27]
  MIC: 0.25 µg/mL (≈ 0.173 µM)
Enterococcus [28]
  MIC: > 16 µg/mL
Serratia marcescens
  MIC: > 16 µg/mL
Enterococcus faecalis [29]
  MIC: 0.25 µg/mL (≈ 0.173 µM)
Klebsiella pneumoniae
  MIC: > 16 µg/mL

## N/C(=N\N=C\c1cc(Br)cc([N+](=O)[O-])c1O)c1ccncc1
Staphylococcus aureus [2]
  MIC: inactive
[3]
  Activity: inactive

## N/N=C(/N)c1ccncc1
PBMC [1]
  Activity: 13.8%

## CC(=O)Oc1c(/C=N/N=C(\N)c2ccncc2)cc(C(C)(C)C)cc1C(C)(C)C
Staphylococcus aureus [2]
  MIC: 4 µg/mL (≈ 10.1 µM)
[3]
  Activity: inactive

## COc1c(/C=N/N=C(\N)c2ccncc2)cc(C(C)(C)C)cc1C(C)(C)C
Staphylococcus aureus [2]
  MIC: inactive
